The values that follow come from ChEMBL document CHEMBL1938268, “Synthesis, characterization and in vitro biological evaluation of some novel diarylsulfonylureas as potential cytotoxic and antimicrobial agents” (Bioorg Med Chem Lett, 2012).

The subject of one series is Aspergillus oryzae. The experiment in a line: Antifungal activity against Aspergillus oryzae NCIM 643 after 48 hrs by agar well diffusion assay. The format is functional. The following applies: NCIM 643, 48 h. The method, boiled down: (§1)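 Fungal spore suspensions in sterile distilled water set to final 10⁶ CFU/mL; 0.1 mL spread on Potato-Dextrose-Agar. NCCLS agar well diffusion with NCIM standard strains: 6 mm wells given 0.1 mL compound diluted in 1% DMSO, final 16 to 512 µg/mL. Triplicate plates held 48 h at 28 0.2 °C. MIC is lowest concentration fully inhibiting growth.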
(A growth-free zone around the sample is the usual read-out of agar diffusion tests.)

The subject of the next series is Pseudomonas aeruginosa. The experiment in a line: Antibacterial activity against Pseudomonas aeruginosa NCIM 2036 after 24 hrs by agar well diffusion assay. Format: functional. The following applies: NCIM 2036, 24 h. The method, boiled down:
(§2)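 Agar well diffusion per NCCLS; NCIM standard strains. Nutrient agar seeded with 0.1 mL bacterial suspension in sterile 0.85% saline at 10⁵ CFU/mL. Plates in triplicate, 37 0.5 °C, 24 h. MIC taken as lowest concentration giving complete growth inhibition.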

The test system of another series is Staphylococcus aureus. The experiment in a line: Antibacterial activity against Staphylococcus aureus NCIM 2079 after 24 hrs by agar well diffusion assay. The following applies: NCIM 2079, 24 h. The format is functional. The gist of the method: as §2
The next series relates to Bacillus subtilis. The experiment in a line: Antibacterial activity against Bacillus subtilis NCIM 2063 after 24 hrs by agar well diffusion assay. The following applies: NCIM 2063, 24 h. The format is functional. The method, boiled down:
as §2

The test system of the next series is Proteus vulgaris. The experiment in a line: Antibacterial activity against Proteus vulgaris NCIM 2813 after 24 hrs by agar well diffusion assay. The format is functional. The following applies: NCIM 2813, 24 h. The method, boiled down:
as §2

The test system of a further series is Klebsiella pneumoniae. The experiment in a line: Antibacterial activity against Klebsiella pneumoniae NCIM 5082 after 24 hrs by agar well diffusion assay. Format: functional. The following applies: NCIM 5082, 24 h. The method, boiled down:
as §2

The subject of a further series is Micrococcus luteus. The experiment in a line: Antibacterial activity against Micrococcus luteus NCIM 2155 after 24 hrs by agar well diffusion assay. Format: functional. The following applies: NCIM 2155, 24 h. The method, boiled down:
as §2

A further series deals with Aspergillus niger. The experiment in a line: Antifungal activity against Aspergillus niger NCIM 548 after 48 hrs by agar well diffusion assay. Format: functional. The following applies: NCIM 548, 48 h. The method, boiled down:
as §1

Another series relates to Candida albicans. The experiment in a line: Antifungal activity against Candida albicans NCIM 3102 after 48 hrs by agar well diffusion assay. Format: functional. The following applies: NCIM 3102, 48 h. The gist of the method: as §1
A further series relates to Penicillium chrysogenum. The experiment in a line: Antifungal activity against Penicillium chrysogenum NCIM 738 after 48 hrs by agar well diffusion assay. Format: functional. The following applies: NCIM 738, 48 h. The gist of the method:
as §1

A short description of series [1]: Toxicity against Brine shrimp nauplii after 24 hrs. The format is organism-based. The following applies: artemia salina, in vivo; read-out: ED50. The gist of the method:
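Artemia salina nauplii hatched 38 h in sterile brine (sea salt 38 g/L, pH 8.5) under aeration; 10 nauplii per vial exposed to graded compound concentrations in 5 mL final volume, 37 °C, 24 h under incandescent light. Survivors counted; percent lethality versus vehicle-treated controls; ED50 from probit analysis; podophyllotoxin positive control.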

The test system of another series is Bacillus pumilus. The experiment in a line: Antibacterial activity against Bacillus pumilus NCIM 2327 after 24 hrs by agar well diffusion assay. The following applies: NCIM 2327, 24 h.
Another series has as its system Escherichia coli. The experiment in a line: Antibacterial activity against Escherichia coli NCIM 2065 after 24 hrs by agar well diffusion assay. The format is functional. The following applies: NCIM 2065, 24 h. The gist of the method: as §2

Converted amounts (≈) assume the structure as drawn.

Usually MIC stands for the lowest concentration found to suppress growth. Low values mean greater potency, high ones weaker potency. As to `COc1ccc(/C=C/C(=O)c2ccccc2NC(=O)NS(=O)(=O)c2ccc(C)cc2)c(OC)c1`, the MIC against Aspergillus oryzae is 128 µg/mL (≈ 266 µM); in the series on Pseudomonas aeruginosa, 32 µg/mL (≈ 66.6 µM); against Staphylococcus aureus it was 32 µg/mL (≈ 66.6 µM); with Bacillus subtilis it was 32 µg/mL (≈ 66.6 µM); with Proteus vulgaris, 128 µg/mL (≈ 266 µM); against Klebsiella pneumoniae it was 128 µg/mL (≈ 266 µM). Further, the MIC with Micrococcus luteus is 128 µg/mL (≈ 266 µM); in the series on Aspergillus niger, 128 µg/mL (≈ 266 µM); in the series on Candida albicans it was 128 µg/mL (≈ 266 µM); against Penicillium chrysogenum, 128 µg/mL (≈ 266 µM); in the series on Bacillus pumilus, 32 µg/mL (≈ 66.6 µM); in the series on Escherichia coli, 32 µg/mL (≈ 66.6 µM). In addition, the LC50 at 24 h in series [1] came to 16 µg/mL (≈ 33.4 µM).
Regarding `Cc1ccc(S(=O)(=O)NC(=O)Nc2ccccc2C(=O)/C=C/c2ccccc2O)cc1`, the MIC came to 256 µg/mL (≈ 586 µM) against Aspergillus oryzae; 512 µg/mL (≈ 1170 µM) against Pseudomonas aeruginosa; 256 µg/mL (≈ 586 µM) with Staphylococcus aureus; 512 µg/mL (≈ 1170 µM) with Bacillus subtilis; 256 µg/mL (≈ 586 µM) with Proteus vulgaris; 256 µg/mL (≈ 586 µM) against Klebsiella pneumoniae. In addition, the MIC in the series with Micrococcus luteus was found to be 256 µg/mL (≈ 586 µM); in the series on Aspergillus niger, 256 µg/mL (≈ 586 µM); in the series on Candida albicans it was 256 µg/mL (≈ 586 µM); in the series with Penicillium chrysogenum, 256 µg/mL (≈ 586 µM); against Bacillus pumilus it was 512 µg/mL (≈ 1170 µM); with Escherichia coli, 512 µg/mL (≈ 1170 µM). Besides, the LC50 at 24 h in series [1] came out at 32.3 µg/mL (≈ 74.1 µM).
`Cc1ccc(S(=O)(=O)NC(=O)Nc2ccccc2C(=O)/C=C/c2cccc(O)c2)cc1`: the MIC against Aspergillus oryzae, against Pseudomonas aeruginosa, in the series on Staphylococcus aureus, against Bacillus subtilis, with Proteus vulgaris and against Klebsiella pneumoniae was 512 µg/mL (≈ 1170 µM) in each case. Also, the MIC against Micrococcus luteus, against Aspergillus niger, in the series with Candida albicans, with Penicillium chrysogenum, against Bacillus pumilus and in the series on Escherichia coli was 512 µg/mL (≈ 1170 µM) each time. Besides, the LC50 at 24 h in series [1] came out at 39.3 µg/mL (≈ 89.9 µM).
For the molecule `Cc1ccc(S(=O)(=O)NC(=O)Nc2ccccc2C(=O)/C=C/c2ccc(O)cc2)cc1`, the MIC stood at 128 µg/mL (≈ 293 µM) in the series on Aspergillus oryzae; 256 µg/mL (≈ 586 µM) against Pseudomonas aeruginosa; 256 µg/mL (≈ 586 µM) with Staphylococcus aureus; 256 µg/mL (≈ 586 µM) with Bacillus subtilis; 128 µg/mL (≈ 293 µM) in the series with Proteus vulgaris; 128 µg/mL (≈ 293 µM) in the series on Klebsiella pneumoniae. The MIC in the series on Micrococcus luteus, with Aspergillus niger, against Candida albicans, in the series on Penicillium chrysogenum, against Bacillus pumilus and with Escherichia coli was 128 µg/mL (≈ 293 µM) each time. Besides, the LC50 at 24 h in series [1] came out at 24.3 µg/mL (≈ 55.7 µM).
Consider `CCOc1cc(/C=C/C(=O)c2ccccc2NC(=O)NS(=O)(=O)c2ccc(C)cc2)ccc1O`, for which the MIC was 512 µg/mL (≈ 1070 µM) against Aspergillus oryzae; 128 µg/mL (≈ 266 µM) with Pseudomonas aeruginosa; 128 µg/mL (≈ 266 µM) in the series on Staphylococcus aureus; 128 µg/mL (≈ 266 µM) in the series with Bacillus subtilis; 512 µg/mL (≈ 1070 µM) against Proteus vulgaris; 512 µg/mL (≈ 1070 µM) in the series with Klebsiella pneumoniae. The MIC against Micrococcus luteus is 512 µg/mL (≈ 1070 µM); in the series on Aspergillus niger, 512 µg/mL (≈ 1070 µM); in the series with Candida albicans, 512 µg/mL (≈ 1070 µM); against Penicillium chrysogenum, 512 µg/mL (≈ 1070 µM); against Bacillus pumilus it was 64 µg/mL (≈ 133 µM); against Escherichia coli, 64 µg/mL (≈ 133 µM). Besides, the LC50 at 24 h in series [1] amounted to 19.2 µg/mL (≈ 40 µM).
Regarding `COc1cc(/C=C/C(=O)c2ccccc2NC(=O)NS(=O)(=O)c2ccc(C)cc2)ccc1O`, the MIC in the series with Aspergillus oryzae came out at 128 µg/mL (≈ 274 µM); with Pseudomonas aeruginosa, 64 µg/mL (≈ 137 µM); with Staphylococcus aureus it was 128 µg/mL (≈ 274 µM); with Bacillus subtilis, 64 µg/mL (≈ 137 µM); against Proteus vulgaris, 128 µg/mL (≈ 274 µM); against Klebsiella pneumoniae it was 128 µg/mL (≈ 274 µM). The MIC amounted to 128 µg/mL (≈ 274 µM) against Micrococcus luteus; 128 µg/mL (≈ 274 µM) against Aspergillus niger; 128 µg/mL (≈ 274 µM) in the series with Candida albicans; 128 µg/mL (≈ 274 µM) in the series with Penicillium chrysogenum; 64 µg/mL (≈ 137 µM) in the series on Bacillus pumilus; 64 µg/mL (≈ 137 µM) with Escherichia coli. Further, the LC50 at 24 h in [1] came out at 17.8 µg/mL (≈ 38.2 µM).
Take `Cc1ccc(S(=O)(=O)NC(=O)Nc2ccccc2C(=O)/C=C/c2ccccc2[N+](=O)[O-])cc1`: the MIC against Aspergillus oryzae was 16 µg/mL (≈ 34.4 µM); against Pseudomonas aeruginosa it was 16 µg/mL (≈ 34.4 µM); in the series on Staphylococcus aureus, 16 µg/mL (≈ 34.4 µM); against Bacillus subtilis, 16 µg/mL (≈ 34.4 µM); against Proteus vulgaris, 32 µg/mL (≈ 68.7 µM); with Klebsiella pneumoniae, 32 µg/mL (≈ 68.7 µM). In addition, the MIC was found to be 32 µg/mL (≈ 68.7 µM) in the series with Micrococcus luteus; 16 µg/mL (≈ 34.4 µM) in the series with Aspergillus niger; 16 µg/mL (≈ 34.4 µM) in the series on Candida albicans; 16 µg/mL (≈ 34.4 µM) in the series on Penicillium chrysogenum; 16 µg/mL (≈ 34.4 µM) in the series with Bacillus pumilus; 32 µg/mL (≈ 68.7 µM) against Escherichia coli. Also, in [1], the LC50 at 24 h came to 40.1 µg/mL (≈ 86.2 µM).
